The results in this text go back to ChEMBL document CHEMBL2203173 (J Med Chem, 2012).

The test system of data set [1] is Mus musculus. The data set can be described thus: Toxicity in BALB/c nu/nu mouse xenografted with human DMS53 cells assessed as change in body weight at 6 mg/kg, iv administered for 5 days a week measured after 21 days. The class given is organism-based, DMS-53. On the set-up: dose 6 mg/kg, route intravenous. The note with it: in vivo, 504 h. The gist of the method: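 DMS-53 xenografts in nude mice; dosing started at 100 mm3 tumor volume. Agents given iv via tail vein, 5 days/week for 21 days, vehicle 30% propylene glycol/saline, vehicle-treated controls. Mice sacrificed day 21. Body and organ weights and hematological indices recorded. Spleen, kidney, liver, heart, lungs and brain were stained with H&E, Perls' and Gomori Trichrome and read by an independent veterinary pathologist.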
On the technique in general: In xenograft studies the graft and the host belong to different species.

The subject of data set [2] is Mus musculus. Nature of the data set: Cardiotoxicity in BALB/c nu/nu mouse xenografted with human DMS53 cells at 4 mg/kg, iv administered for 5 days a week measured after 21 days. It counts as toxicity, organism-based, DMS-53. The arrangement: dose 4 mg/kg, route intravenous. As to conditions: in vivo, 504 h. A digest of the protocol: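 DMS-53 xenograft nude mice given agents iv by tail vein 5 days/week in 30% propylene glycol/saline for 21 days. At sacrifice, heart sections were stained with Gomori Trichrome to detect fibrosis. Spleen, kidney, liver, heart, lungs and brain were also stained with H&E and Perls' and examined by an independent veterinary pathologist.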

For `CCN(C)C(=S)NN=C(c1ccccn1)c1ccccn1.Cl`, in the data set on Mus musculus [1], the Activity result is given as “Non-toxic”.

Take `CN(C(=S)NN=C(c1ccccn1)c1ccccn1)C1CCCCC1.Cl`: the Activity result in the data set on Mus musculus [2] is recorded as “Non-toxic”.
